Experimental data from paper PMC6860364 (British journal of haematology, 2017).

Legend:
[1] = system: CT-L, T-L and C-L catalytic activities of the proteasome; assay: Pharmacodynamics: proteasome activity in packed whole blood; type: in vivo, human; conditions: 0·4 and 0·5 mg/m^2 MRZ, study dosing schedule
[2] = preclinical studies; ref Di et al, 2016; cited from earlier work
[3] = Blood pharmacokinetics of MRZ in RRMM patients, Cycle 1 Day 8, non-compartmental; type: in vivo; conditions: human, iv
Procedure, shortened: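 Relapsed/refractory myeloma patients got the test compound at 0·3–0·5 mg/m² as a 2-h IV infusion on days 1, 4, 8 and 11 of 28-day cycles, with pomalidomide and oral dexamethasone. Saline hydration ran 1 h before and 2 h after infusion. Blood was sampled on Cycle 1 Day 8 pre-dose, at 40, 80 and 120 min into infusion, and 2–90 min after its end.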

[4] = historical studies; ref Harrison et al, 2016; cited from earlier work

C[C@@]12OC(=O)[C@]1([C@@H](O)[C@@H]1C=CCCC1)NC(=O)[C@@H]2CCCl [MRZ, Marizomib]
proteasome subunit inhibition in PWB [1]: Partial or complete proteasome subunit inhibition in PWB was achieved
ability to cross the blood brain barrier (BBB) [2]: crosses the BBB
Vd [3]: 41 to 86 L
clearance [3]: 4200 to 9400 mL/min
half-life [4]: 6 to 10 min
